In PubChem BioAssay AID686939 (The Scripps Research Institute Molecular Screening Center, 2013) one finds activation data, which are given here for 66 compounds.

Hit rate of the full screen: of about 3,500 compounds, about 1,400 (40%) were called active. The set was probably picked from earlier hits. These entries were drawn from the full list. A number with no mark means an inactive call.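 Rule for the calls: active = activation above the solvent-only control well mean plus 3 SD, averaged across control plates (cut at about 5.2% in these data); inactive = the rest.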

This assay can be described thus: nonselective transcriptional activators, VP16 reporter – cell-based, pG5luc, luminescence, high throughput, counter-screen for SMARCA2 (BRM) activator project (AID 686939). Particulars: HEK293 GAL4-VP16 pG5luc reporter, luciferase luminescence; at 9.1 µM; active compounds read high; scaled: DMSO wells 0%, SAHA wells 100%. Summed up:
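Assay system: 293 cells carrying GAL4-VP16 plus UAS-luciferase reporter; input: 2,500 transfected 293 cells per well; incubation: 24 h compound treatment at 37 °C, 15 min detection incubation; measured by: One-Glo luciferase luminescence; read-out: percent activation scaled between DMSO (0%) and SAHA (100%) control medians; benchmarks: DMSO and SAHA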
For orientation: The purpose of a counterscreen is to sort out artefacts and off-target activity.
On to `O=C(c1cccs1)C1C(c2ccc(Br)cc2)NC(=S)NC1(O)C(F)(F)F` (stereo unspecified), for which the activation is 2.08%. As for `O=C(NCC1CCCO1)c1cc2c(s1)CCCC2` (stereo unspecified), the figure is 10.9% (active); as for `CCCn1nc(C(=O)Nc2ccc3nc(C)sc3c2)c2ccccc2c1=O`, -0.78%; as for `CC1CCCCC1NC(=O)CN1CCC(O)(c2ccc3c(c2)OCO3)CC1` (stereo unspecified), 4.35%. As for `C=CC(=O)OCCOCCOCCOCCOC(=O)C=C`, the activation was 3.33%. Consider `CN(C)S(=O)(=O)c1ccc2oc(SCC(=O)Nc3ccccc3F)nc2c1`, for which the activation was 13.2% (active). As for `CCCCNC(=O)C1CCC(CNS(=O)(=O)c2ccc(NC(C)=O)cc2)CC1` (stereo unspecified), the figure is 0.63%; as for `CCOc1cccc2c1OC1(CCCCC1)N1N=C(c3cccnc3)CC21` (stereo unspecified), 0.45%; as for `N#Cc1ccccc1NC(=O)c1cccc(COc2ccc(Cl)cc2Cl)c1`, 21.9% (active).

Take `O=C(O)c1ccc(COc2c(F)c(F)cc(F)c2F)o1`: the activation is -0.39%.

With `O=C(Nc1cc(=O)[nH]c2ncnn12)c1ccccc1Cl`, the activation is 0.46%.

`O=C(CSc1nc2ccccc2[nH]1)c1cccs1`: the activation was 13.1% (active). The figure for `Cc1ccc(Nc2nc(Cl)c(C=O)s2)cc1` is 3.07%; for `O=C(Cn1ncc(N2CCCC2)c(Br)c1=O)c1ccc(Cl)cc1` it is 5.53% (active).

With `C1=C(CCNc2ncnc3c2cnn3-c2ccccc2)CCCC1`, the activation is 14.9% (active). With `CC(=O)c1cccc(-c2cnc3c(NC=O)cc(-c4ccc(N5CCN(C)CC5)cc4)cn23)c1`, the activation was 2.83%. On to `Cc1cc(C)nc(Nc2n[nH]c(-c3ccccc3N)n2)n1`, for which the activation is 12.3% (active). For the compound `COc1ccc(/C=N/NC(=O)c2cc(-c3cccc(C)c3)nc3ccccc23)cc1O`, the activation was 7.74% (active).

Consider `Cc1cccc(-n2c(O)c(C=Nc3ccccc3N)c(=O)[nH]c2=O)c1`, for which the activation is 6.14% (active). The figure for `Cc1cc(C)n2nc(CNS(=O)(=O)c3c(F)c(F)c(F)c(F)c3F)nc2n1` is 1.55%.

Regarding `COc1ccc(-c2cc(-c3ccc(N)cc3)nc(N)c2C#N)cc1OC`, the activation is 3.72%. The figure for `Fc1ccc(/C=N/Nc2nc(-c3cccnc3)nc3ccccc23)cc1` is 8.57% (active); for `CCOC(=O)c1sc2nc(CSc3ccccc3)[nH]c(=O)c2c1C` it is 0.23%.

Turning to `CN1CCN(CCCNC(=O)c2ccc(/C=C3\Oc4ccccc4N(Cc4ccc(Cl)cc4)C3=O)cc2)CC1`, the activation is 2.16%.

As to `CCCOc1ccc(-c2nc(N)n[nH]2)cc1`, the activation was 6.36% (active). For the compound `CCCC(=O)N1c2ccc(-c3csc(N)n3)cc2CC1C` (stereo unspecified), the activation is 13.6% (active).

Turning to `O=c1c2c(nc3n1CCCCC3)sc1c(O)cccc12`, the activation was 6.75% (active). The figure for `CC(C)(C)NC(=O)C(CCc1ccccc1)n1c(=O)c(-c2ccccc2)nc2ccccc21` (stereo unspecified) is 0.34%. As for `O=C(N[C@H]1CC[C@H](CC(=O)N2CCCCC2)O[C@@H]1CO)c1cccc(F)c1`, the activation is 0.09%. Consider `CCC(=O)Nc1ccc2nn(-c3ccc(F)cc3)nc2c1`, for which the activation is 7.66% (active). The figure for `O=C(Nc1cccc([N+](=O)[O-])c1)c1ccc2c(c1)OCO2` is 8.02% (active); for `CC(=O)c1sc(N/N=C\c2ccc(C)cc2)nc1C` it is 6.19% (active). As for `COc1ccc(C(=O)N/N=c2\oc3ccccc3cc2C(N)=O)cc1`, the figure is 2.08%; as for `CCCSC(=S)NC1CCS(=O)(=O)C1` (stereo unspecified), -1.45%. On to `O=C(Nc1cccc([N+](=O)[O-])c1)N1CCc2ccccc2C1`, for which the activation was 4.55%.

As to `COc1ccc(C)cc1S(=O)(=O)N(CC(=O)Nc1cccc([N+](=O)[O-])c1)c1ccc(C)cc1`, the activation was -1.27%. The figure for `CCOc1cc(NC(=S)NCCCOC)c(OCC)cc1NC(=O)c1ccco1` is -0.82%; for `Cc1noc(C)c1/C=N/Nc1ccc2ccccc2n1` it is 11.4% (active). Consider `CCN(CC)C(=O)c1sc2nc(-c3ccccc3)ccc2c1N`, for which the activation is 11.2% (active). As for `Cc1ccc(S(=O)(=O)c2c[nH]c3ccc(Cl)cc3c2=O)cc1`, the figure is -0.72%; as for `Cc1ccccc1C1=N/C(=C/c2cccnc2)C(=O)O1`, 0.55%. The figure for `CC(C)CCNC(=O)c1ccc2c(Cl)c3c(nc2c1)CCC3` is 9.88% (active); for `COc1ccc(OCCCC(=O)NCCc2ccccc2)cc1` it is 1.27%. In the case of `Cc1n[nH]c(=O)nc1N/N=C/c1cccs1`, the activation is 2.94%. For `COc1ccc(C(CNC(=O)c2ccc(S(=O)(=O)Nc3ccccc3F)cc2)N(C)C)cc1` (stereo unspecified), the activation was -0.57%. With `COCC1CCN(C(=O)C2CCC(=O)N(Cc3cccc(C(F)(F)F)c3)C2)CC1` (stereo unspecified), the activation is 1.34%. Consider `CC(C)c1ccc(NC(=S)NC2CC3C=CC2C3)cc1` (stereo unspecified), for which the activation was 8.15% (active). The figure for `COc1ccc(S(=O)(=O)NC(C)C(=O)N2CCCCCC2)cc1` (stereo unspecified) is -0.22%; for `CN(C)CCNC(=O)c1cccc(-c2cnc3c(NC=O)cc(-c4cccc(C(F)(F)F)c4)cn23)c1` it is 1.42%; for `O=C1Cc2cc(S(=O)(=O)Nc3cccc(F)c3)ccc2N1` it is 1.09%. `Cc1ccc(NC(=O)C(=O)NCc2ccco2)c(C)c1`: the activation was 5.75% (active). On to `Cc1ccc(O)c(CNc2nc3ccccc3n2C)c1`, for which the activation was 1.49%. The figure for `Cc1cc2oc3ccc(NCCC4CCCN4C)cc3c(=O)c2cc1C` (stereo unspecified) is 6.3% (active); for `Cc1ccnc(Nc2nc3ccccc3s2)n1` it is 3.74%. The figure for `C/C(CC(=O)NC(C)(C)C)=N\NC(=O)c1ccco1` is 1.25%; for `Cc1ccc(-c2nc3ccc(Cl)cn3c2Cc2ccccc2)cc1` it is 5.49% (active).

Take `CCc1c(C)c2ccc(OC3CCCCC3=O)cc2oc1=O` (stereo unspecified): the activation was 2.57%. The figure for `CCc1ccc[n+](-c2nc([O-])sc2C=O)c1` is 0.22%; for `COc1ccccc1C1=Nc2cccc3cccc(c23)N1` it is 2.12%; for `O=C(CCCCCn1c(=S)[nH]c2ccsc2c1=O)NC1CCCCC1` it is -0.19%. For the compound `Cc1cc(O)c(NC(=O)c2ccc(C)c([N+](=O)[O-])c2)cc1C`, the activation was 7.82% (active).

As to `Cc1ccc(N/C=C/C(=O)c2ccccc2)cc1C`, the activation is 6.49% (active). As to `Oc1cccc2ccc(/C=C/c3ccc(Br)s3)nc12`, the activation is 8.85% (active). The figure for `CCOC(=O)Nc1ccc(NC(=O)OCC)cc1` is 2.67%. `c1ccc2cc3c(NCCN4CCOCC4)ccnc3cc2c1`: the activation was 0.84%. As for `Cc1ccnc(NC(=O)C2CCN(S(=O)(=O)c3c(C)c(C)cc(C)c3C)CC2)c1`, the figure is 1.57%.
